Reference: ChEMBL document CHEMBL1921795, “Discovery, synthesis, and structure-activity relationship development of a series of N-4-(2,5-dioxopyrrolidin-1-yl)phenylpicolinamides (VU0400195, ML182): characterization of a novel positive allosteric modulator of the metabotropic glutamate receptor 4 (mGlu(4)) with oral efficacy in an …” (J Med Chem, 2011)

How the values were obtained:
[1] = biological target: T1, Metabotropic glutamate receptor 4 (Homo sapiens, UniProt Q14833); experiment: Positive allosteric modulator activity at human mGlu4 receptor expressed in CHO cells expressing Gqi5 by calcium mobilization assay
T1 sequence (Q14833 whole entry): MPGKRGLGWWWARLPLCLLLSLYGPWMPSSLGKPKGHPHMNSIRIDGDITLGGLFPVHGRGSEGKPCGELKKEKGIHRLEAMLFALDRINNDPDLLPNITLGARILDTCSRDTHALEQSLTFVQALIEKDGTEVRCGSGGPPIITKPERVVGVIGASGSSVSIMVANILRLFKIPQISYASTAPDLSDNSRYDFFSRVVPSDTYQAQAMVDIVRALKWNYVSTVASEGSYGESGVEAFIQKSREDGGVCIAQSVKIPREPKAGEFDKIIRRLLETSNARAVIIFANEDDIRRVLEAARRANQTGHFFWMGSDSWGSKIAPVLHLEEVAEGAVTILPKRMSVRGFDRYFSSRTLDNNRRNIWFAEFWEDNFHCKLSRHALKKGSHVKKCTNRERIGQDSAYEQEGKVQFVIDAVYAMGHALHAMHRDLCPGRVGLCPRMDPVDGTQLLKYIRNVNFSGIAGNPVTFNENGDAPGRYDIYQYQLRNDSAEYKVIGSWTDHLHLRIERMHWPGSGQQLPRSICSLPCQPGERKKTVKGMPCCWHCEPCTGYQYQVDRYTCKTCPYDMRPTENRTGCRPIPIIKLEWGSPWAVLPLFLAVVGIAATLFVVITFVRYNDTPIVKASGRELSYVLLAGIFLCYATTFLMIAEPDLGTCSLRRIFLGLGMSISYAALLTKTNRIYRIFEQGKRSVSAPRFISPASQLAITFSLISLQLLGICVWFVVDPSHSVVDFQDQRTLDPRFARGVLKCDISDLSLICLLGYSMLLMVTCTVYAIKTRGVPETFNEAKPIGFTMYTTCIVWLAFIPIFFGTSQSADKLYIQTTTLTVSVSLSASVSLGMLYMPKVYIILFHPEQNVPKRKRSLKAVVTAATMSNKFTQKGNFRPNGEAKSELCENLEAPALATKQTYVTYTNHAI

[2] = biological target: T1, Metabotropic glutamate receptor 4; experiment: Positive allosteric modulation of human mGlu4 receptor expressed in CHO cells coexpressing Gqi5 assessed as potentiation of glutamate-induced calcium mobilization relative to (-)-PHCCC; format: functional, cell-based
Procedure, shortened: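 CHO cells stably expressing human mGlu4 with chimeric Gqi5, plated overnight, loaded 45 min at 37 °C with 1 µM Fluo-4 AM. Compound (10-point, 1:3 dilutions) was added about 2.5 min before an EC20 glutamate, then EC80 glutamate 2 min later. Ca2+ fluorescence read at 470/540 nm. Four-parameter logistic fit.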

[3] = biological target: Metabotropic glutamate receptor 4 (Rattus norvegicus, UniProt P31423); experiment: Positive allosteric modulator activity at rat mGlu4 receptor by thallium flux assay
Metabotropic glutamate receptor 4 (Rattus norvegicus, UniProt P31423), sequence (P31423 whole entry): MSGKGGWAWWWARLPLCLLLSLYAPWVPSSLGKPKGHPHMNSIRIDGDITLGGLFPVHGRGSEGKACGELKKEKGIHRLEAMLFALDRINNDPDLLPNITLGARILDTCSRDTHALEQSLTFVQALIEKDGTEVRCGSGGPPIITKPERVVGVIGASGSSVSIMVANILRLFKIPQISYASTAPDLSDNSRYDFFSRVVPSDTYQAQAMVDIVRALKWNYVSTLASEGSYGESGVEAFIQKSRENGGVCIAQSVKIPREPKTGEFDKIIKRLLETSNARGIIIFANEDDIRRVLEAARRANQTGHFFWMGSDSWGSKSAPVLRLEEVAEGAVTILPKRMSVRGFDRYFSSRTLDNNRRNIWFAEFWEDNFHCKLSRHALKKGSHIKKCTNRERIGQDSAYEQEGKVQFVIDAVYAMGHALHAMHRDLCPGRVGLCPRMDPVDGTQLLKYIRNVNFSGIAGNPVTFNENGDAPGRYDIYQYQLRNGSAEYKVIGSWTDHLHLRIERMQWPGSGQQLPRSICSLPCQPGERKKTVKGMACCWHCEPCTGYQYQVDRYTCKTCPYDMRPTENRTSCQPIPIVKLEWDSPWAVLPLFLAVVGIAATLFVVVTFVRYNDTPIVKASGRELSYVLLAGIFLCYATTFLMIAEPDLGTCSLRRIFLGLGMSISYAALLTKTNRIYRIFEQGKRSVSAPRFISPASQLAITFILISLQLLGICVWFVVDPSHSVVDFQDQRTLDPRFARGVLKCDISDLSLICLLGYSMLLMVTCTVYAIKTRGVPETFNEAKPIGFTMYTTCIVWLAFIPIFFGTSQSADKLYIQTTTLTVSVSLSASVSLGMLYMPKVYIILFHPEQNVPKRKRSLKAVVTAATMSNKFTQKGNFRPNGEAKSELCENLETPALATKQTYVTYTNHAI

[4] = biological target: Metabotropic glutamate receptor 4 (Rattus norvegicus) (UniProt P31423); experiment: Positive allosteric modulator activity at rat mGlu4 receptor by thallium flux assay at 30 uM relative to glutamate
Metabotropic glutamate receptor 4 (Rattus norvegicus), sequence (P31423 whole entry): as above

[5] = biological target: Metabotropic glutamate receptor 4 (Rattus norvegicus) (UniProt P31423); experiment: Positive allosteric modulation of rat mGlu4 receptor assessed as potentiation of glutamate-induced thallium flux relative to (-)-PHCCC; parameters: concentration or dose not given beside the values

SMILES | EC50 ([1]; cho) | Activity [2] [%] | EC50 [3] [nM] | fold change (FC) [4] | Activity [5] [%] | EC50 [1] [nM]
O=C(Nc1ccccn1)c1ccc(N2S(=O)(=O)c3ccccc3S2(=O)=O)cc1 | Not Active | 30.7 |  |  |  | 
O=C(Nc1ccc(N2C(=O)[C@H]3CCCC[C@H]3C2=O)c(Cl)c1)c1ccccn1 |  | 107 | 645 | 8.3 | 129 | 
O=C(Nc1ccc(N2S(=O)(=O)c3ccccc3S2(=O)=O)cc1)c1ccncn1 |  | 100 | 242 | 3.3 | 103 | 179
O=C(Nc1ccc(N2CCCS2(=O)=O)cc1)c1ccccn1 | Not Active | 25 |  |  |  | 
O=C(Nc1ccc(N2S(=O)(=O)c3ccccc3S2(=O)=O)cc1)c1ccccc1 |  | 65 |  |  |  | 402
O=S1(=O)c2ccccc2S(=O)(=O)N1c1ccc(NCc2ccccn2)cc1 |  | 110 |  |  |  | 1800
CC1(c2ccccc2)CC(=O)N(c2ccc(NC(=O)c3ccccn3)cc2Cl)C1=O (racemic) |  | 124 |  | 16.7 | 131 | 
O=C(Nc1ccc(N2S(=O)(=O)c3ccccc3S2(=O)=O)cc1)c1nccs1 |  | 122 | 201 | 4.7 | 127 | 353
O=C(Nc1ccc(N2S(=O)(=O)c3ccccc3S2(=O)=O)cc1)C1CCCCC1 |  | 48.3 |  |  |  | 765
O=C(Nc1ccc(N2C(=O)c3ccccc3C2=O)c(Cl)c1)c1ccccn1 |  | 104 | 66.8 | 23.6 | 132 | 
O=C(Nc1ccc(N2S(=O)(=O)c3ccccc3S2(=O)=O)cc1)c1cscn1 |  | 123 | 105 | 7.3 | 115 | 104
O=C(Nc1ccc(N2S(=O)(=O)c3ccccc3S2(=O)=O)cc1)c1cncs1 | Not Active | 39.7 |  |  |  | 
O=C(Nc1ccc(N2S(=O)(=O)c3ccccc3S2(=O)=O)cc1)c1ccco1 |  | 110 |  |  |  | 226
O=C(Nc1ccc(N2C(=O)CCC2=O)c(Cl)c1)c1ccccn1 |  | 74 |  |  |  | 6200
O=C(Nc1ccc(N2S(=O)(=O)c3ccccc3S2(=O)=O)cc1F)c1ccccn1 |  | 67.7 |  |  |  | 1100
COc1cccc(C(=O)Nc2ccc(N3S(=O)(=O)c4ccccc4S3(=O)=O)cc2)n1 | Not Active | 22 |  |  |  | 
O=C(Nc1ccc(N2S(=O)(=O)c3ccccc3S2(=O)=O)cc1)c1cccnc1 | Not Active | 27.7 |  |  |  | 
O=C(Nc1ccc(N2S(=O)(=O)c3ccccc3S2(=O)=O)cc1)c1cccc(F)n1 |  | 76.7 |  |  |  | 1800
CC1(C)CC(=O)N(c2ccc(NC(=O)c3ccccn3)cc2Cl)C1=O |  | 82 |  |  |  | 1400
O=C(Nc1ccc(N2C(=O)c3cccc(Cl)c3C2=O)c(Cl)c1)c1ccccn1 |  | 130 | 34.9 | 83 | 137 | 
O=C(Nc1ccc(N2S(=O)(=O)c3ccccc3S2(=O)=O)cc1)c1ccncc1 | Not Active | 22.3 |  |  |  | 
CC1(C)[C@@H]2C(=O)N(c3ccc(NC(=O)c4ccccn4)cc3Cl)C(=O)[C@@H]21 |  | 100 |  | 5.5 | 105 | 
O=C(Nc1ccc(N2C(=O)[C@@H]3[C@H](C2=O)[C@@H]2CC[C@H]3O2)c(Cl)c1)c1ccccn1 |  | 90 |  |  |  | 1300
O=C(Nc1ccc(N2C(=O)[C@@H]3[C@H](C2=O)[C@H]2C=C[C@@H]3CC2)c(Cl)c1)c1ccccn1 |  | 120 |  | 5.2 | 122 | 
O=S1(=O)c2ccccc2S(=O)(=O)N1c1ccc(NC2(c3ccccn3)CC2)cc1 |  | 62.7 |  |  |  | 6400
